# Key:
# Type in all cases: functional
# [1] = tested on: Staphylococcus epidermidis; experiment: Antibacterial activity against methicillin-susceptible Staphylococcus epidermidis assessed as percent cumulative susceptible isolates at minimum inhibitory concentration of 2 ug/ml by CLSI broth microdilution method; parameters: scale not given: the % may be the effect or the level left
# [2] = tested on: Staphylococcus epidermidis; experiment: Antibacterial activity against methicillin-susceptible Staphylococcus epidermidis assessed as percent cumulative susceptible isolates at minimum inhibitory concentration of 8 ug/ml by CLSI broth microdilution method; parameters: scale not given: the % may be the effect or the level left
# [3] = tested on: Enterobacter cloacae; experiment: Antibacterial activity against Enterobacter cloacae assessed as percent cumulative susceptible isolates at minimum inhibitory concentration of 8 ug/ml by CLSI broth microdilution method; parameters: scale not given: the % may be the effect or the level left
# [4] = tested on: Enterobacter cloacae; experiment: Antibacterial activity against Enterobacter cloacae assessed as percent cumulative susceptible isolates at minimum inhibitory concentration of 32 ug/ml by CLSI broth microdilution method; parameters: scale not given: the % may be the effect or the level left
# [5] = tested on: Proteus mirabilis; experiment: Antibacterial activity against Proteus mirabilis assessed as percent cumulative susceptible isolates at minimum inhibitory concentration of 4 ug/ml by CLSI broth microdilution method; parameters: scale not given: the % may be the effect or the level left
# [6] = tested on: Streptococcus pneumoniae; experiment: Antibacterial activity against Streptococcus pneumoniae assessed as percent cumulative susceptible isolates at minimum inhibitory concentration of 32 ug/ml by CLSI broth microdilution method; parameters: scale not given: the % may be the effect or the level left
# In short: (§1)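 Clinical isolates tested by CLSI broth microdilution using 96-well panels of doubling drug dilutions in cation-adjusted Mueller-Hinton broth with 5% lysed horse blood. MIC was read from these panels. Panel quality control used CLSI ATCC strains, including S. pneumoniae 49619, S. aureus 29213, E. faecalis 29212 and E. coli 25922. Cumulative percentages of isolates were tabulated at each MIC.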
# [7] = tested on: Enterococcus faecalis; experiment: Antibacterial activity against Enterococcus faecalis assessed as percent cumulative susceptible isolates at minimum inhibitory concentration of […] by CLSI broth microdilution method; parameters: scale not given: the % may be the effect or the level left
# [8] = tested on: Enterococcus faecalis; experiment: Antibacterial activity against Enterococcus faecalis assessed as percent cumulative susceptible isolates at minimum inhibitory concentration of 2 ug/ml by CLSI broth microdilution method; parameters: scale not given: the % may be the effect or the level left
# [9] = tested on: Proteus mirabilis; experiment: Antibacterial activity against Proteus mirabilis assessed as percent cumulative susceptible isolates at minimum inhibitory concentration of 32 ug/ml by CLSI broth microdilution method; parameters: scale not given: the % may be the effect or the level left
# [10] = tested on: Pseudomonas aeruginosa; experiment: Antibacterial activity against Pseudomonas aeruginosa assessed as percent cumulative susceptible isolates at minimum inhibitory concentration of […] by CLSI broth microdilution method; parameters: scale not given: the % may be the effect or the level left
# [11] = tested on: Pseudomonas aeruginosa; experiment: Antibacterial activity against Pseudomonas aeruginosa assessed as percent cumulative susceptible isolates at minimum inhibitory concentration of 2 ug/ml by CLSI broth microdilution method; parameters: scale not given: the % may be the effect or the level left
# [12] = tested on: Stenotrophomonas maltophilia; experiment: Antibacterial activity against Stenotrophomonas maltophilia assessed as percent cumulative susceptible isolates at minimum inhibitory concentration of 2 ug/ml by CLSI broth microdilution method; parameters: scale not given: the % may be the effect or the level left
# [13] = tested on: Stenotrophomonas maltophilia; experiment: Antibacterial activity against Stenotrophomonas maltophilia assessed as percent cumulative susceptible isolates at minimum inhibitory concentration of 8 ug/ml by CLSI broth microdilution method; parameters: scale not given: the % may be the effect or the level left
# [14] = tested on: Acinetobacter baumannii; experiment: Antibacterial activity against Acinetobacter baumannii assessed as percent cumulative susceptible isolates at minimum inhibitory concentration of […] by CLSI broth microdilution method; parameters: scale not given: the % may be the effect or the level left
# [15] = tested on: Staphylococcus aureus; experiment: Antibacterial activity against methicillin-resistant Staphylococcus aureus by CLSI M7-A7 broth microdilution method
# [16] = tested on: Staphylococcus aureus; experiment: Antibacterial activity against Staphylococcus aureus by CLSI M7-A7 broth microdilution method
# [17] = tested on: Staphylococcus aureus; experiment: Antibacterial activity against methicillin-susceptible Staphylococcus aureus assessed as percent cumulative susceptible isolates at minimum inhibitory concentration of […] by CLSI broth microdilution method; parameters: scale not given: the % may be the effect or the level left
# [18] = tested on: Staphylococcus aureus; experiment: Antibacterial activity against methicillin-susceptible Staphylococcus aureus assessed as percent cumulative susceptible isolates at minimum inhibitory concentration of 4 ug/ml by CLSI broth microdilution method; parameters: scale not given: the % may be the effect or the level left
# [19] = tested on: Escherichia coli; experiment: Antibacterial activity against Escherichia coli assessed as percent cumulative susceptible isolates at minimum inhibitory concentration of 0.5 ug/ml by CLSI broth microdilution method; parameters: scale not given: the % may be the effect or the level left
# [20] = tested on: Escherichia coli; experiment: Antibacterial activity against Escherichia coli assessed as percent cumulative susceptible isolates at minimum inhibitory concentration of 4 ug/ml by CLSI broth microdilution method; parameters: scale not given: the % may be the effect or the level left
# [21] = tested on: Escherichia coli; experiment: Antibacterial activity against Escherichia coli assessed as percent cumulative susceptible isolates at minimum inhibitory concentration of 32 ug/ml by CLSI broth microdilution method; parameters: scale not given: the % may be the effect or the level left
# [22] = tested on: Klebsiella pneumoniae; experiment: Antibacterial activity against Klebsiella pneumoniae assessed as percent cumulative susceptible isolates at minimum inhibitory concentration of […] by CLSI broth microdilution method; parameters: scale not given: the % may be the effect or the level left
# [23] = tested on: Klebsiella pneumoniae; experiment: Antibacterial activity against Klebsiella pneumoniae assessed as percent cumulative susceptible isolates at minimum inhibitory concentration of 1 ug/ml by CLSI broth microdilution method; parameters: scale not given: the % may be the effect or the level left
# [24] = tested on: Klebsiella pneumoniae; experiment: Antibacterial activity against Klebsiella pneumoniae assessed as percent cumulative susceptible isolates at minimum inhibitory concentration of 32 ug/ml by CLSI broth microdilution method; parameters: scale not given: the % may be the effect or the level left
# [25] = tested on: Enterobacter cloacae; experiment: Antibacterial activity against Enterobacter cloacae assessed as percent cumulative susceptible isolates at minimum inhibitory concentration of 0.06 ug/ml by CLSI broth microdilution method; parameters: scale not given: the % may be the effect or the level left
# [26] = tested on: Staphylococcus aureus; experiment: Antibacterial activity against hospital-associated methicillin-resistant Staphylococcus aureus assessed as percent cumulative susceptible isolates at minimum inhibitory concentration of […] by CLSI broth microdilution method; parameters: scale not given: the % may be the effect or the level left
# [27] = tested on: Staphylococcus aureus; experiment: Antibacterial activity against hospital-associated methicillin-resistant Staphylococcus aureus assessed as percent cumulative susceptible isolates at minimum inhibitory concentration of 8 ug/ml by CLSI broth microdilution method; parameters: scale not given: the % may be the effect or the level left
# [28] = tested on: Enterobacter cloacae; experiment: Antibacterial activity against Enterobacter cloacae assessed as percent cumulative susceptible isolates at minimum inhibitory concentration of 4 ug/ml by CLSI broth microdilution method; parameters: scale not given: the % may be the effect or the level left
# [29] = tested on: Streptococcus pneumoniae; experiment: Antibacterial activity against Streptococcus pneumoniae assessed as percent cumulative susceptible isolates at minimum inhibitory concentration of <=0.008 ug/ml by CLSI broth microdilution method; parameters: scale not given: the % may be the effect or the level left
# [30] = tested on: Streptococcus pneumoniae; experiment: Antibacterial activity against Streptococcus pneumoniae assessed as percent cumulative susceptible isolates at minimum inhibitory concentration of […] by CLSI broth microdilution method; parameters: scale not given: the % may be the effect or the level left
# [31] = tested on: Pseudomonas aeruginosa; experiment: Antibacterial activity against Pseudomonas aeruginosa assessed as percent cumulative susceptible isolates at minimum inhibitory concentration of 128 ug/ml by CLSI broth microdilution method; parameters: scale not given: the % may be the effect or the level left
# [32] = tested on: Staphylococcus aureus; experiment: Antibacterial activity against hospital-associated methicillin-resistant Staphylococcus aureus by CLSI M7-A7 broth microdilution method; in short: as §1
# [33] = tested on: Staphylococcus aureus; experiment: Antibacterial activity against methicillin-resistant Staphylococcus aureus assessed as percent cumulative susceptible isolates at minimum inhibitory concentration of 0.06 ug/ml by CLSI broth microdilution method; parameters: scale not given: the % may be the effect or the level left
# [34] = tested on: Escherichia coli; experiment: Antibacterial activity against Escherichia coli assessed as percent cumulative susceptible isolates at minimum inhibitory concentration of <=[…] by CLSI broth microdilution method; parameters: scale not given: the % may be the effect or the level left
# [35] = tested on: Staphylococcus aureus; experiment: Antibacterial activity against non-levofloxacin susceptible Staphylococcus aureus assessed as percent cumulative susceptible isolates at minimum inhibitory concentration of 2 ug/ml by CLSI broth microdilution method; parameters: scale not given: the % may be the effect or the level left
# [36] = tested on: Staphylococcus aureus; experiment: Antibacterial activity against non-levofloxacin susceptible Staphylococcus aureus assessed as percent cumulative susceptible isolates at minimum inhibitory concentration of 32 ug/ml by CLSI broth microdilution method; parameters: scale not given: the % may be the effect or the level left
# [37] = tested on: Staphylococcus epidermidis; experiment: Antibacterial activity against methicillin-susceptible Staphylococcus epidermidis assessed as percent cumulative susceptible isolates at minimum inhibitory concentration of 0.03 ug/ml by CLSI broth microdilution method; parameters: scale not given: the % may be the effect or the level left
SMILES,Activity [1],Activity [3],Activity [4],Activity [5],Activity [7],Activity [8],Activity [9],Activity [10],Activity [11],Activity [12],Activity [14],MIC50 [15],MIC [16],MIC90 [16],Activity [17],Activity [18],Activity [19],Activity [20],Activity [21],Activity [22],other results
C[C@H]1COc2c(N3CCN(C)CC3)c(F)cc3c(=O)c(C(=O)O)cn1c23.C[C@H]1COc2c(N3CCN(C)CC3)c(F)cc3c(=O)c(C(=O)O)cn1c23.O [LEVOFLOXACIN],55.8%,98.6%,100%,93.9%,2.5%,67.9%,100%,10.2%,70.1%,69.2%,80%,≥ 32 µg/mL,≥ 2 µg/mL,16 µg/mL,81.8%,92%,73.6%,75.6%,100%,78.4%,Activity [2]: 76.7%; Activity [6]: 100%; Activity [13]: 92.3%; Activity [23]: 92.5%; Activity [24]: 100%; Activity [25]: 87.5%; Activity [26]: 3%; Activity [27]: 4%; Activity [28]: 97.2%
COc1c(N2C[C@@H](C)C[C@H](N)C2)ccc2c(=O)c(C(=O)O)cn(C3CC3)c12 [NEMONOXACIN],97.8%,95.8%,100%,81.8%,67.9%,97.5%,93.9%,4.4%,66.4%,42.3%,73.3%,4 µg/mL,< 2 µg/mL,0.06 µg/mL,92.5%,98.9%,72.5%,75.8%,93.2%,68.3%,Activity [29]: 19.2%; Activity [30]: 91%; Activity [31]: 97.8%; MIC [32]: ≥ 4 µg/mL; Activity [33]: 6.3%; Activity [34]: 0.2%; Activity [23]: 86.9%; Activity [24]: 98%; Activity [25]: 8.3%; Activity [35]: 36.1%; Activity [36]: 98%; Activity [26]: 4%; Activity [27]: 68.7%; Activity [37]: 53.5%; Activity [28]: 93.1%
